The record followed here is paper PMC10900806 (Asian Journal of Pharmaceutical Sciences, 2024).

Entries after “also recorded” stand apart in the source; their conditions may differ.

Format in all cases: cell-based
The test system of data set [1] is caspase-3. Kind of data set: Caspase-3 activity assay. To be noted: B16-F10 cells, 24 h treatment, Caspase-3 assay kit. Put shortly: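 B16-F10 cells were seeded at 5 × 10^5 per well and cultured overnight. They were then exposed to test peptides for 24 h, and caspase-3 activity was measured with a commercial caspase-3 activity kit.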
In data set [2] the test system is B16-F10 cells. The conditions noted are these: 5 µM, 1 h.
The test system of data set [3] is B16-F10 cells. Kind of data set: Cell cycle assay. The conditions noted are these: CPT 5 µM, AAM analogs 5 µM, conjugates 5 µM, 1 h at pH 5.5, then 24 h, n = 3.
For data set [4], the system named is B16-F10 cells. The data set is described as follows: Endosomal escape, co-localization with LysoTracker Red. The conditions noted are these: 5 µM, pH 5.5, 15 min then further 15, 30 and 60 min, ImageJ. Put shortly:
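Cells were exposed to a FAM-labelled test peptide (5 µM) at pH 5.5 for 15 min, taken as 0 min, then incubated a further 15, 30 or 60 min. Medium was removed and lysosomes were stained with LysoTracker Red (100 nM, 30 min). After confocal imaging, co-localisation was quantified as Pearson's correlation coefficient (R).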

The subject of data set [5] is B16-F10 cells. The data set is described as follows: LDH release assay. To be noted: 1 h, pH 7.4 or 5.5, CytoTox-ONE kit, n = 3. A general note: LDH in the medium is a marker of cell lysis.
In data set [6] the test system is erythrocyte suspension. The data set is described as follows: Hemolysis assay. The conditions noted are these: 10% (v/v) mouse erythrocytes in PBS, 1 h, 37 °C, absorbance at 450 nm. The gist of the method:
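Heparinised whole mouse blood was centrifuged at 1,000 × g for 15 min. The pellet was washed three times with PBS and resuspended to 10% (v/v) in PBS. Suspension was mixed with test compounds for 1 h at 37 °C, then centrifuged, and supernatant absorbance was read at 450 nm. PBS defined 0% and 0.1% Triton X-100 defined 100% hemolysis.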

The test system of data set [7] is B16-F10 cells. Kind of data set: PI uptake assay. To be noted: 10 µM. Put shortly:
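B16-F10 cells (6 × 10^4) were seeded in glass-bottomed dishes and cultured overnight. End point: 1 h exposure to 10 µM test agent at pH 5.5 or 7.4, then fresh DMEM with PI (1 µg/ml) for 10 min before confocal imaging. Kinetics: 10 µM agent was added to DMEM containing PI (1 µg/ml) at pH 5.5, with images taken every 1 min for 30 min.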

Data set [8] concerns B16-F10 cells. The data set is described as follows: Short-term cytotoxicity, MTT, 1 h. The conditions noted are these: 1 h incubation, serum-free medium, different pH values, n = 3. Put shortly:
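B16-F10 cells were seeded at 1 × 10^4 per well and cultured overnight. They were incubated 1 h with test compounds at different pH values, and viability was assessed by MTT. Membrane-lytic reference peptides served as positive controls. Data are from three independent experiments, given as mean ± SD.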

`CC[C@@]1(O)C(=O)OCc2c1cc1n(c2=O)Cc2cc3ccccc3nc2-1` [CPT, camptothecin]: in data set [1], the caspase-3 activation result is listed as “significantly activated caspase-3”. Moreover, in data set [2] (pH 7.4 or 5.5, near UV excitation), the “cellular uptake of CPT and peptide-CPT conjugates (blue fluorescence, confocal)” value was “distinction of fluorescence intensity between pH 7.4 and pH 5.5 was not obvious”. Also, the cell cycle distribution result in data set [3] is “significantly increased the cell proportion in the G2/M phase and decreased the cell proportion in the G0/G1 and S phases”.
Regarding “GIGAVLHVLTTGLPALISWIHHHHQC(FAM)-NH2 [FAM-AAM-1]”, the “Pearson's correlation coefficients (r) between FAM-AAM-1 and LysoTracker Red” value in data set [4] is on record as “r-values became gradually low over time”. For the same compound, in data set [2] (serum-free medium, pH 7.4 or 5.5), the “cellular uptake of FAM-labeled peptides, confocal microscopy” value is given as “higher cellular uptake in B16-F10 cells at pH 5.5 than that at pH 7.4”.
Consider melittin, for which the “LDH release (membrane-lytic activity)” value in data set [5] is “strong release of LDH at both pH 7.4 and 5.5”. Further, in data set [6], the hemolytic activity result is given as “extreme hemolytic activity”. Further, the “PI uptake (PI-positive cells, membrane-disruptive activity)” value in data set [7] (1 h, pH 7.4 and 5.5, PI 1 µg/ml, confocal) was “showed no obvious difference”. Moreover, the “membrane-lytic behavior in time-lapse images” value in data set [7] (pH 5.5, PI 1 µg/ml, images every 1 min for 30 min) was “developed necrosis, including rounding, blebbing, swelling, and bursting”. Also, the “short-term cytotoxicity against B16-F10 cells” value in data set [8] is reported as “high cytotoxicity to B16-F10 cells, even at 1.25 µM; also recorded: no obvious pH dependence”.
